Results from ChEMBL document CHEMBL4725448, “Substituted Azabicyclo[2.2.1]heptanes as Selective Orexin-1 Antagonists: Discovery of JNJ-54717793” (ACS Med Chem Lett, 2020).
pKi: −log10 of the molar value. Values after ≈ are worked out from the molar mass of the structure shown.

Legend:
[1] = Cmax in dog at 0.5 mg/kg, iv and […], po; assay type: ADME, organism-based, Canis lupus familiaris; design: dose 2.5 mg/kg; details: in vivo
[2] = Volume of distribution at steady state in mouse at 1 mg/kg, iv and 5 mg/kg, po; assay type: ADME, organism-based; details: in vivo, read-out: Vdss
[3] = Protein binding in rat brain assessed as free fraction; assay type: ADME, tissue-based
[4] = Oral bioavailability in mouse at 5 mg/kg; assay type: ADME, organism-based; details: in vivo
[5] = Oral bioavailability in primate at 5 mg/kg; assay type: ADME, organism-based; details: primates, in vivo
[6] = AUC (0 to 24 hrs) in rat assessed as NOAEL at 200 mg/kg/day, po administered as repeated dose for 6 days; assay type: ADME, organism-based; design: route oral, time 6 day, dose 200 mg/kg/day; details: in vivo
[7] = Cmax in rat assessed as NOAEL at 200 mg/kg/day, po administered as repeated dose for 13 days; assay type: ADME, organism-based; design: route oral, time 13 day, dose 200 mg/kg/day; details: in vivo
[8] = AUC in rat assessed as NOAEL at 250 mg/kg, po administered as repeated dose for 5 days; assay type: ADME, organism-based; design: time 5 day, dose 250 mg/kg; details: in vivo
[9] = Clearance in rat at 1 mg/kg, iv and 5 mg/kg, po; assay type: ADME, organism-based; details: in vivo
[10] = Cmax in rat assessed as NOAEL at 200 mg/kg/day, po administered as repeated dose for 6 days; assay type: ADME, organism-based; design: route oral, dose 200 mg/kg/day, time 6 day; details: in vivo
[11] = Drug concentration in Sprague-Dawley rat plasma at 30 mg/kg, po after 0.5 hrs by LC-MS/MS analysis; assay type: ADME, organism-based
Outline: (§1)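 Brain and plasma levels (ng/mL) sampled 0.5 h after oral dosing at 10 or 30 mg/kg, alongside the ex vivo tenia tecta occupancy study.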

[12] = Ex vivo receptor occupancy at OX1R in po dosed rat tenia tecta after 60 mins; assay type: functional, organism-based; details: 1 h
[13] = Oral bioavailability in dog at […]; assay type: ADME, organism-based, Canis lupus familiaris; details: in vivo, dose 2.5 mg/kg
[14] = Cmax in rat assessed as NOAEL at 200 mg/kg/day, po measured after immediately administered; assay type: ADME, organism-based; design: route oral, dose 200 mg/kg/day, time 13 day; details: in vivo
[15] = Volume of distribution at steady state in primate; assay type: ADME; details: primates; read-out: Vdss
[16] = Drug concentration in Sprague-Dawley rat plasma at 10 mg/kg, po after 0.5 hrs by LC-MS/MS analysis; assay type: ADME, organism-based; outline: as §1
[17] = target: T1, Orexin/Hypocretin receptor type 1 (Homo sapiens, UniProt O43613); assay: Binding affinity to human […]
T1 sequence (O43613 whole entry): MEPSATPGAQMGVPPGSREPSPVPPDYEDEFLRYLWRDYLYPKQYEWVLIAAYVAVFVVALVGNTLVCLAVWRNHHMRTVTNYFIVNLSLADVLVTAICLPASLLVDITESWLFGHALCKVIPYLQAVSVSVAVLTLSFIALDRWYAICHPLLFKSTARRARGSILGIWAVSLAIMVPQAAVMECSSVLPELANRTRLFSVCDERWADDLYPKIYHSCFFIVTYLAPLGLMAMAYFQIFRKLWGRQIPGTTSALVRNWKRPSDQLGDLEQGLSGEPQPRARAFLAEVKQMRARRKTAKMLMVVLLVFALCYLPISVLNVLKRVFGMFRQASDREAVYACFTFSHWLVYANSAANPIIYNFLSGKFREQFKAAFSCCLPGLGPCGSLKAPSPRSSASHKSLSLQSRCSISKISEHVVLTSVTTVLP

[18] = AUC in human at 50 mg/day; assay type: ADME; design: dose 50 mg
[19] = Stability in dog liver microsomes assessed as extraction ratio; assay type: ADME, Canis lupus familiaris, Microsome; details: read-out: ERH
[20] = Protein binding in rat plasma assessed as free fraction; assay type: ADME, cell-free
[21] = Clearance in primate; assay type: ADME; details: primates
[22] = Cmax in dog assessed as NOAEL at 25 mg/kg, po administered for 6 days; assay type: ADME, organism-based, Canis lupus familiaris; design: route oral, dose 25 mg/kg, time 6 day; details: in vivo
Outline: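 Six-day dog toxicology study with oral dosing; NOAEL-level Cmax; exposures compared between sexes and between day 0 and day 5.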

[23] = Cmax in human at 50 mg/day; assay type: ADME; design: dose 50 mg
[24] = AUC (0 to 24 hrs) in rat assessed as NOAEL at 200 mg/kg/day, po measured after immediately administered; assay type: ADME, organism-based; design: route oral, time 13 day, dose 200 mg/kg/day; details: in vivo
[25] = Ex vivo receptor occupancy at OX1R in Sprague-Dawley rat brain tenia tecta using [3H]SB-674042 labelling at 30 mg/kg, po measured after 2 hrs by autoradiography; assay type: functional
Outline: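 Ex vivo OX1R binding autoradiography in rat tenia tecta after a 30 mg/kg po dose; percent occupancy read at 0.5 and 2 h.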

[26] = Ex vivo receptor occupancy at OX1R in Sprague-Dawley rat brain tenia tecta using [3H]SB-674042 labelling at 10 mg/kg, po measured after 2 hrs by autoradiography; assay type: functional
Outline: (§2)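 Rats received a single oral dose, and OX1R occupancy was measured by ex vivo binding autoradiography in brain tenia tecta sections at 0.5, 2 and 6 h after dosing. Occupancy is expressed as percent. Brain and plasma drug levels (ng/mL) were also sampled at the 0.5 h time point.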

[27] = Cmax in rat assessed as NOAEL at 250 mg/kg, po administered as repeated dose for 5 days; assay type: ADME, organism-based; design: route oral, dose 250 mg/kg, time 5 day; details: in vivo
[28] = Ex vivo receptor occupancy at OX1R in Sprague-Dawley rat brain tenia tecta using [3H]SB-674042 labelling at 10 mg/kg, po measured after 6 hrs by autoradiography; assay type: functional; outline: as §2
[29] = Cmax in mouse assessed as NOAEL at 200 mg/kg/day, po measured after immediately administered; assay type: ADME, organism-based; design: route oral, time 13 day, dose 200 mg/kg/day; details: in vivo
[30] = Stability in human liver microsomes assessed as extraction ratio; assay type: ADME, Microsome; details: read-out: ERH
Outline: (§3)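 Metabolic stability in human or rat liver microsomes, expressed as extraction ratios.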

[31] = Clearance in mouse at 1 mg/kg, iv and 5 mg/kg, po; assay type: ADME, organism-based; details: in vivo
[32] = Stability in rat liver microsomes assessed as extraction ratio; assay type: ADME, Microsome; details: read-out: ERH; outline: as §3
[33] = Volume of distribution at steady state in dog at 0.5 mg/kg, iv and […], po; assay type: ADME, organism-based, Canis lupus familiaris; details: in vivo, dose 2.5 mg/kg, read-out: Vdss
Orexin receptor type 2 = target: T2, Orexin receptor type 2 (Homo sapiens, UniProt O43614); assay: Binding affinity to human OX2R
T2 sequence (O43614 whole entry): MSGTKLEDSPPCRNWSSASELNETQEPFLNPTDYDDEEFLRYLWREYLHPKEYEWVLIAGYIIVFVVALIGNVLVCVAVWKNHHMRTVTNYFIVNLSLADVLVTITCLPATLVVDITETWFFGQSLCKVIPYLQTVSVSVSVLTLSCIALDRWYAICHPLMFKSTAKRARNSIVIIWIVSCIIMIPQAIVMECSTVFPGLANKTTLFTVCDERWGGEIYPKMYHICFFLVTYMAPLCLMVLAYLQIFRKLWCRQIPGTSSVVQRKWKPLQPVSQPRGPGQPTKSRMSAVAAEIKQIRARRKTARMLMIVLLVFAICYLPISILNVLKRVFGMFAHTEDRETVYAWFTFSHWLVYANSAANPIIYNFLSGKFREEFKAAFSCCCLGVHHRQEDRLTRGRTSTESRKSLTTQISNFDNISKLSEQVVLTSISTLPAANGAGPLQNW

[34] = Stability in mouse liver microsomes assessed as extraction ratio; assay type: ADME, Microsome; details: read-out: ERH
[35] = […] clearance in nonhuman primate; assay type: ADME; details: primates
[36] = AUC (0 to 24 hrs) in mouse assessed as NOAEL at 200 mg/kg/day, po measured after immediately administered; assay type: ADME, organism-based; design: route oral, dose 200 mg/kg/day, time 13 day; details: in vivo

Compound O=C(c1cccc(F)c1-c1ncccn1)N1[C@@H]2CC[C@H]1[C@H](Nc1cnc(C(F)(F)F)cn1)C2 has a Cmax [1] of 2240 ng/mL, a Vd [2] of 1.1 L/kg and a fraction unbound [3] of 0.09. For the same compound, the bioavailability [4] was 58%, the bioavailability [5] was 22% and the AUC at 144 h [6] was 62 µg·h/mL. It also gave a Cmax [7] of 6980 ng/mL, an AUC at 120 h [8] of 101 µg·h/mL and a clearance [9] of 17 mL/min/kg. For the same compound, the Cmax [10] was 8800 ng/mL, the concentration at 0.5 h [11] was 4960 ng/mL and the EC50 [12] was 0.085 µg/mL (≈ 0.185 µM). It also gave an ED50 ([12]; po, time 60 min) of 1.3 mg/kg, a bioavailability [13] of 48% and a Cmax [14] of 30900 ng/mL. For the same compound, the Vd [15] was 0.8 L/kg, the concentration at 0.5 h [16] was 1190 ng/mL and the pKi [17] was 7.80. For the same compound, the AUC [18] was 6.87 µg·h/mL, the hepatic extraction ratio [19] was under 0.3 and the fraction unbound [20] was 0.23. The clearance [21] was 14 mL/min/kg, the Cmax [22] was 15100 ng/mL and the Cmax [23] was 537 ng/mL. The AUC at 312 h [24] was 386 µg·h/mL, the Activity [25] was 100% and the Activity [26] was 41%. The Cmax [27] was 15000 ng/mL, the Activity [28] was 17% and the Cmax [29] was 32900 ng/mL. The hepatic extraction ratio [30] was under 0.3, the clearance [31] was 21 mL/min/kg and the hepatic extraction ratio [32] was 0.31. For the same compound, the Vd [33] was 0.6 L/kg, the pKi (Orexin receptor type 2) was 6.15 and the hepatic extraction ratio [34] was 0.4. It also gave a CLint scaled [35] of 13 mL/min/kg and an AUC at 312 h [36] of 225 µg·h/mL.
